Screening data as filed in PubChem.
M1 antag: human M1 muscarinic receptor antagonists, primary screen, CHO-K1 cells, Fluo-8 calcium fluorescence, 1536-well; Muscarinic acetylcholine receptor M1 (Homo sapiens), P11229; CHO-K1 hM1, ACh EC80 antagonist; inhibition, % at 3 µM; 360,000 compounds, 1.3% hits;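 active = percent inhibition above its own plate's cutoff, namely the mean of that plate's compound wells plus 3 SD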;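 note: peak over basal fluorescence ratio during 140 s after agonist addition; 0% = ACh EC80 plus DMSO and 100% = DMSO alone without agonist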
Target sequence (P11229 whole entry, looked up): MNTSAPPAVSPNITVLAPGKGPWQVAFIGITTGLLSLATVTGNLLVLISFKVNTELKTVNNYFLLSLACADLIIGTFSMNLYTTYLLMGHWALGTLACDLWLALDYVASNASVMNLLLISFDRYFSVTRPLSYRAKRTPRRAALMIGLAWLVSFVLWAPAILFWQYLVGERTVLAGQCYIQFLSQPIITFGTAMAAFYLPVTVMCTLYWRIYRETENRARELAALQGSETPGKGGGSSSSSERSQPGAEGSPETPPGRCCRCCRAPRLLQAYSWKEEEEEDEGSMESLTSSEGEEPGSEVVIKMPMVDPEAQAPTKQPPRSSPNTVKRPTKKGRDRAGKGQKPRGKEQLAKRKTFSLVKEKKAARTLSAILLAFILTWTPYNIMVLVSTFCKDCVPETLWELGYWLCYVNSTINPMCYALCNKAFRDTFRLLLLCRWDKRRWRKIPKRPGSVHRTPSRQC
M1 PAM: human M1 muscarinic receptor positive allosteric modulators, primary screen, CHO-K1 cells, Fluo-8 calcium fluorescence, 1536-well | CHO-K1 hM1, ACh EC20; 0% = ACh EC20, 100% = maximal ACh | 360,000 compounds, 0.088% hits | activation, % at 3 µM | AID 588819, 2011; in the data active = activation above about 19%, passing the limit was not always enough
M1 ag: human M1 muscarinic receptor agonists, primary screen, Fluo-8 calcium fluorescence, CHO-K1 cells, HTS | Muscarinic acetylcholine receptor M1 (Homo sapiens), P11229 | CHO-K1 hM1, agonist mode; 0% DMSO, 100% acetylcholine EC100 | activation, % at 3 µM | 360,000 compounds, 0.33% hits | AID 588814, 2011;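 active = activation above the run's mean compound activation plus 3 SD, cut at about 16% in these data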;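 note: peak over basal fluorescence ratio within a 140 s kinetic read after compound addition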
TAAR1 antag: human TAAR1 antagonists, primary screen, Fluo-8 calcium fluorescence, CHO RD-HGA16 cells. Trace amine-associated receptor 1 (Homo sapiens), Q96RJ0. antagonist. inhibition, % at 3 µM. 360,000 compounds, 1.5% hits. AID 624466, 2012;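 active = inhibition above a per-plate cutoff, the mean inhibition of test compounds on that plate plus 3 SD, cut at about 49% in these data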;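 note: 0% = DMSO plus EC80 beta-PEA response and 100% = DMSO alone without agonist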
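test system = CHO RD-HGA16 cells bearing hTAAR1 | replication = singlicate | controls = DMSO-only wells and EC80 β-PEA-stimulated wells | reagent = EC80 β-phenethylamine stimulus | read-out basis = percent inhibition of PEA-evoked calcium signal, max/basal emission ratio | schedule = seeding 17-24 h prior, 75-min 37 °C, 30-min RT dye loading | signal = kinetic Fluo-8 calcium fluorescence measurement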
TAAR1 agonist: human TAAR1 agonists, primary screen, Fluo-8 calcium fluorescence, CHO RD-HGA16 cells; Trace amine-associated receptor 1 (Homo sapiens), Q96RJ0; vehicle wells 0%, saturating PEA agonist 100%; activation, % at 3 µM; 360,000 compounds, 0.99% hits; AID 624467, 2012;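 active = activation above the mean activation of all test compounds in the run plus 3 SD, cut at about 38% in these data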
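test system = CHO RD-HGA16 cells carrying human TAAR1 plus Gα16 | schedule = 17-24 h seeding, 75 min 37 °C dye, 30 min RT | compound dosing = 3 µM single concentration | control set = DMSO and PEA EC100 | replicates = n 1 | signal = Fluo-8 fluorescence, 5 s baseline then 140 s kinetic read | measure = percent activation vs PEA EC100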
* hit, by the source's call; · = no result shown. Compounds with a hit are over-represented: about 3.4% of the library has one in this group of screens.

SMILES	M1 antag	M1 PAM	M1 ag	TAAR1 antag	TAAR1 agonist
Cc1cc(C)nc(NC(=NCc2ccc3c(c2)OCO3)NC(=O)Nc2ccccc2)n1	32*	-14	-7	2	1
CC1(C)Cc2ccccc2C(CSc2ccccc2C(=O)O)=N1	-11	8	-8	-5	5
Clc1ccccc1-c1nc2nc3ccccc3nc2n1-c1ccc2c(c1)OCO2	29	-11	-5	49*	10
Nc1ccn([C@@H]2O[C@H](C(=O)N[C@H](Cc3ccccc3)C(=O)NCC(=O)N3CCOCC3)[C@@H](O)[C@H]2O)c(=O)n1	·	·	·	-15	0
C=CC[C@H](CC(=O)N(CCO)Cc1ccccc1)C(=O)N[C@@H](COC(=O)[C@@H](CC=C)Cc1ccc(F)cc1)Cc1c[nH]c2ccccc12	2	0	-3	60*	4
O=C(C(=O)N1CCC(CNS(=O)(=O)c2ccc(C(F)(F)F)cc2)CC1)c1cccs1	·	·	·	-6	7
Oc1ccc(-c2n[nH]c(C(F)(F)F)c2-c2ccccc2)c(O)c1	42*	-24	-3	32	7
O=C(NCCNC(=O)c1ccccc1O)c1ccccc1O	-8	3	1	22	14
CCNC(=S)Nc1ccc(Cl)c([N+](=O)[O-])c1	36*	-13	2	5	7
CCN(CC(=O)Nc1ccc(NC(C)=O)cc1)C(=O)c1cn(-c2ccccc2)nc1-c1cccs1	12	-9	0	64*	13
O=Cc1ccccc1OCCOc1ccccc1C=O	82*	-34	-14	-8	0
CN(CC(=O)Nc1cccc(F)c1)C(=O)Cc1n[nH]c(=O)c2ccccc12	41*	-15	-3	-3	1
CCOC(=O)c1ccc(NC(=O)NC2CC3CCC(C2)N3)cc1 (stereo unspecified)	59*	-22	-6	22	3
COc1ccc(NC(=O)COC(=O)CCCC2=NS(=O)(=O)c3ccccc3N2)cc1	-18	7	-3	-16	39*
O=C(Nc1ccc(N=Nc2ccccc2)cc1)c1ccccc1Cl	-6	5	-7	49*	-1
CC1=NN(C(N)=S)C(=O)C1N=Nc1c(Br)cc(Br)cc1Br (stereo unspecified)	-4	3	0	41	39*
O=C(CC[C@H]1O[C@@H](n2cnc3c(NC(=O)c4ccccc4)ncnc32)[C@H](O)[C@@H]1O)NCc1nc2ccccc2[nH]1	-11	1	-5	-7	0
CCN(CC)CC#CC(OC)(c1ccccc1)c1ccccc1	100*	-38	-16	5	6
Cc1cc(N/N=C\c2ccccc2)nc(-c2ccccc2O)n1	-7	-7	-6	46	4
Cc1cccc(NC(=O)C2CCN(S(=O)(=O)c3cccc4nsnc34)CC2)c1	-8	2	-1	13	6
CN(c1ccc(NC(=O)CCc2cn(Cc3ccc(Br)cc3)c3ccccc23)cc1)c1ccccn1	·	·	·	5	3
COc1ccc(CCn2c(C)cc(C(=O)COC(=O)c3ccc(O)cc3O)c2C)cc1	20	-17	0	65*	10
COCCCNc1ccn2nc(-c3cccc(OCc4ccccc4)c3)cc2n1	27*	-11	-1	46	9
COc1ccc(OC)c(C2=NS(=O)(=O)N(C)C(C(=O)NCc3cccs3)=C2)c1	16	-11	7	26	43*
CC(C)N(CC#CCC(O)(c1ccccc1)c1ccccc1)CCO	28	-28	-13	1	2
SMILES	M1 antag	M1 PAM	M1 ag	TAAR1 antag	TAAR1 agonist
NC(Cc1ccc(Cl)cc1)c1csc(NC(=O)Nc2ccccc2-c2ccccc2)n1 (stereo unspecified)	-9	15	6	8	17
Cc1ccc2nc(-c3ccc(NC(=O)CSc4nccc(=O)[nH]4)cc3)sc2c1	-2	16	10	1	2
CCOC(=O)C1CCCN(C2CC(=O)N(c3ccc(C)cc3)C2=O)C1 (stereo unspecified)	-7	-4	20*	-19	1
C/C(=N\Nc1cc(C)nc(NCc2ccccc2)n1)c1ccc([N+](=O)[O-])cc1	38*	-15	-7	10	-1
O=C(Nn1c(O)c(C=C2N=c3ccccc3=N2)sc1=S)c1ccccc1	3	6	4	48	38*
Oc1ccccc1C=NC(N=Cc1ccccc1O)c1ccccc1O (stereo unspecified)	·	·	·	11	3
Oc1ccc(N=Nc2ccc3c(c2)OCCO3)c(O)c1	-9	4	1	-15	1
CCc1nc2ccc(C(=O)Nc3ccc4c(c3)OCC(=O)N4)cn2c1N(CC)Cc1cccc(Br)c1	6	-2	-7	11	-1
CC(=O)c1cccc(OCC(=O)N(C)CC(=O)NCc2ccco2)c1	-2	1	-2	0	3
COc1ccc(CN(CCN(C)C)c2ccccn2)cc1	·	·	·	-19	13
Cc1ncc([N+](=O)[O-])n1CC(O)CCl (stereo unspecified)	-22	0	17*	-21	0
CC(C)NC(=O)NC(=O)COC(=O)c1c2c(nc3ccccc13)CCC2	20	-11	1	52*	10
CC1CCCN(CCCNC(=O)CCn2nc(-c3ccccc3)ccc2=O)C1 (stereo unspecified)	13	-10	-10	6	0
COc1ccc(Br)cc1/C(C)=N/NC1=NCCN1	79*	-14	68*	-3	18
N#Cc1ccccc1Sc1ccccc1C(=O)NCC(c1ccco1)N1CCCCC1 (stereo unspecified)	30*	-22	-8	-2	0
CC1(C)SC(=S)N(/N=C/c2ccccc2)C1N(O)C(=O)Nc1ccc([N+](=O)[O-])cc1 (stereo unspecified)	-12	-7	4	-6	44*
CCOc1ccc(S(=O)(=O)Nc2ccc(C(=O)N3CC(C)OC(C)C3)cc2)cc1 (stereo unspecified)	14	-12	33*	26	57*
